Key:
Format in all cases: ADME, organism-based
Settings in all cases: in vivo
[1] = Drug concentration in ovariectomized nu/nu mouse plasma assessed 3-(4-morpholinopyrido [3',2':4,5] furo [3,2-d] pyrimidin-2-yl)phenol at 10 mg/kg, po measured after 8 hrs by UHPLC-MS analysis
How it was run: (§1)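 Female ovariectomized Nu/Nu mice, 4–6 weeks old, n = 5 per group. Single 10 mg/kg oral gavage in 5% DMSO/40% PEG 400/55% saline. Orbital-sinus blood was taken at 0.5, 1, 3, 8 and 24 h, one sampling per group, into EDTA. Plasma was spun at 4 °C and stored at −80 °C. The prodrug's boronic acid metabolite and phenol were quantified by C18 UHPLC–TSQ MS/MS with an acetonitrile/water 0.05% formic acid gradient.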

[2] = Drug concentration in ovariectomized nu/nu mouse plasma assessed 3-(4-morpholinopyrido [3',2':4,5] furo [3,2-d] pyrimidin-2-yl)phenol at 10 mg/kg, po measured after 24 hrs by UHPLC-MS analysis; how it was run: as §1
[3] = Cmax in ovariectomized nu/nu mouse assessed 3-(4-morpholinopyrido [3',2':4,5] furo [3,2-d] pyrimidin-2-yl)phenol at 10 mg/kg, po measured upto 24 hrs by UHPLC-MS analysis; parameters: dose 10 mg/kg, route oral; how it was run: as §1
[4] = Tmax in ovariectomized nu/nu mouse assessed 3-(4-morpholinopyrido [3',2':4,5] furo [3,2-d] pyrimidin-2-yl)phenol at 10 mg/kg, po measured upto 24 hrs by UHPLC-MS analysis; how it was run: as §1
[5] = Half life in ovariectomized nu/nu mouse assessed 3-(4-morpholinopyrido [3',2':4,5] furo [3,2-d] pyrimidin-2-yl)phenol at 10 mg/kg, po measured upto 24 hrs by UHPLC-MS analysis; how it was run: as §1
[6] = AUC (0 to 24 hrs) in ovariectomized nu/nu mouse assessed 3-(4-morpholinopyrido [3',2':4,5] furo [3,2-d] pyrimidin-2-yl)phenol at 10 mg/kg, po measured upto 24 hrs by UHPLC-MS analysis; parameters: dose 10 mg/kg, time < 24 hr, route oral; how it was run: as §1
[7] = Drug concentration in ovariectomized nu/nu mouse plasma assessed (3-(4-morpholinopyrido [3',2':4,5] furo [3,2-d] pyrimidin-2-yl)phenyl)boronic acid at 10 mg/kg, ip measured after 0.5 hrs by UHPLC-MS analysis
[8] = Drug concentration in ovariectomized nu/nu mouse plasma assessed (3-(4-morpholinopyrido [3',2':4,5] furo [3,2-d] pyrimidin-2-yl)phenyl)boronic acid at 10 mg/kg, ip measured after 1 hr by UHPLC-MS analysis
[9] = Drug concentration in ovariectomized nu/nu mouse plasma assessed (3-(4-morpholinopyrido [3',2':4,5] furo [3,2-d] pyrimidin-2-yl)phenyl)boronic acid at 10 mg/kg, ip measured after 3 hrs by UHPLC-MS analysis
[10] = Drug concentration in ovariectomized nu/nu mouse plasma assessed (3-(4-morpholinopyrido [3',2':4,5] furo [3,2-d] pyrimidin-2-yl)phenyl)boronic acid at 10 mg/kg, ip measured after 8 hrs by UHPLC-MS analysis
[11] = Drug concentration in ovariectomized nu/nu mouse plasma assessed (3-(4-morpholinopyrido [3',2':4,5] furo [3,2-d] pyrimidin-2-yl)phenyl)boronic acid at 10 mg/kg, ip measured after 24 hrs by UHPLC-MS analysis
[12] = Cmax in ovariectomized nu/nu mouse assessed (3-(4-morpholinopyrido [3',2':4,5] furo [3,2-d] pyrimidin-2-yl)phenyl)boronic acid at 10 mg/kg, ip measured upto 24 hrs by UHPLC-MS analysis; parameters: dose 10 mg/kg, route intraperitoneal
[13] = Tmax in ovariectomized nu/nu mouse assessed (3-(4-morpholinopyrido [3',2':4,5] furo [3,2-d] pyrimidin-2-yl)phenyl)boronic acid at 10 mg/kg, ip measured upto 24 hrs by UHPLC-MS analysis
[14] = AUC in ovariectomized nu/nu mouse assessed (3-(4-morpholinopyrido [3',2':4,5] furo [3,2-d] pyrimidin-2-yl)phenyl)boronic acid at 10 mg/kg, ip measured upto 24 hrs by UHPLC-MS analysis; parameters: time < 24 hr, dose 10 mg/kg, route intraperitoneal
[15] = Drug concentration in ovariectomized nu/nu mouse plasma assessed (3-(4-morpholinopyrido [3',2':4,5] furo [3,2-d] pyrimidin-2-yl)phenyl)boronic acid at 10 mg/kg, po measured after 0.5 hrs by UHPLC-MS analysis; how it was run: as §1
[16] = Drug concentration in ovariectomized nu/nu mouse plasma assessed (3-(4-morpholinopyrido [3',2':4,5] furo [3,2-d] pyrimidin-2-yl)phenyl)boronic acid at 10 mg/kg, po measured after 1 hr by UHPLC-MS analysis; how it was run: as §1
[17] = Drug concentration in ovariectomized nu/nu mouse plasma assessed (3-(4-morpholinopyrido [3',2':4,5] furo [3,2-d] pyrimidin-2-yl)phenyl)boronic acid at 10 mg/kg, po measured after 3 hrs by UHPLC-MS analysis; how it was run: as §1
[18] = Drug concentration in ovariectomized nu/nu mouse plasma assessed (3-(4-morpholinopyrido [3',2':4,5] furo [3,2-d] pyrimidin-2-yl)phenyl)boronic acid at 10 mg/kg, po measured after 8 hrs by UHPLC-MS analysis; how it was run: as §1
[19] = Drug concentration in ovariectomized nu/nu mouse plasma assessed (3-(4-morpholinopyrido [3',2':4,5] furo [3,2-d] pyrimidin-2-yl)phenyl)boronic acid at 10 mg/kg, po measured after 24 hrs by UHPLC-MS analysis; how it was run: as §1
[20] = Cmax in ovariectomized nu/nu mouse assessed (3-(4-morpholinopyrido [3',2':4,5] furo [3,2-d] pyrimidin-2-yl)phenyl)boronic acid at 10 mg/kg, po measured upto 24 hrs by UHPLC-MS analysis; parameters: dose 10 mg/kg, route oral; how it was run: as §1
[21] = Tmax in ovariectomized nu/nu mouse assessed (3-(4-morpholinopyrido [3',2':4,5] furo [3,2-d] pyrimidin-2-yl)phenyl)boronic acid at 10 mg/kg, po measured upto 24 hrs by UHPLC-MS analysis; how it was run: as §1
[22] = Half life in ovariectomized nu/nu mouse assessed (3-(4-morpholinopyrido [3',2':4,5] furo [3,2-d] pyrimidin-2-yl)phenyl)boronic acid at 10 mg/kg, po measured upto 24 hrs by UHPLC-MS analysis; how it was run: as §1
[23] = AUC (0 to 24 hrs) in ovariectomized nu/nu mouse assessed (3-(4-morpholinopyrido [3',2':4,5] furo [3,2-d] pyrimidin-2-yl)phenyl)boronic acid at 10 mg/kg, po measured upto 24 hrs by UHPLC-MS analysis; parameters: time < 24 hr, dose 10 mg/kg, route oral; how it was run: as §1

**Q.** Which results are given for `CC1(C)OB(c2cccc(-c3nc(N4CCOCC4)c4oc5ncccc5c4n3)c2)OC1(C)C`?
**A.** Cp [1]: 4.1 ng/mL; Cp [2]: 0.7 ng/mL; Cmax [3]: 8.2 ng/mL; Tmax [4]: 1 h; t1/2 [5]: 6.5 h; AUC [6]: 88.2 ng·h/mL; Cp [7]: 30.6 ng/mL; Cp [8]: 44.5 ng/mL; Cp [9]: 28 ng/mL; Cp [10]: 17.2 ng/mL; Cp [11]: 6.5 ng/mL; Cmax [12]: 44.5 ng/mL; Tmax [13]: 1 h; AUC [14]: 400.9 ng·h/mL; Cp [15]: 402.8 ng/mL; Cp [16]: 709.2 ng/mL; Cp [17]: 516.2 ng/mL; Cp [18]: 354.2 ng/mL; Cp [19]: 106.4 ng/mL; Cmax [20]: 709.2 ng/mL; Tmax [21]: 1 h; t1/2 [22]: 9.2 h; AUC [23]: 8879.9 ng·h/mL
